Test results published in ChEMBL document CHEMBL4038317, “Discovery of a Benzamide Derivative That Protects Pancreatic β-Cells against Endoplasmic Reticulum Stress” (J Med Chem, 2017).
Calls of active or inactive are those of the source. No cut-off for these calls is given here.

How the values were obtained:
Beta-TC6 = test: Cytotoxicity against mouse BetaTC6 cells assessed as reduction in cell viability up to 40 uM after 3 days by CellTiter-Glo assay; assay type: cell-based; settings: beta-tc6, 72 h
[1] = target: T1, Eukaryotic translation initiation factor 2-alpha kinase 3 (Rattus norvegicus) (UniProt Q9Z1Z1); test: Inhibition of tunicamycin ER stress-induced PERK activation in rat INS-1 cells assessed as suppression of tunicamycin-induced increase in CHOP protein levels up to 10 uM after 8 hrs by Western blot analysis; assay type: cell-based
T1 sequence (whole entry): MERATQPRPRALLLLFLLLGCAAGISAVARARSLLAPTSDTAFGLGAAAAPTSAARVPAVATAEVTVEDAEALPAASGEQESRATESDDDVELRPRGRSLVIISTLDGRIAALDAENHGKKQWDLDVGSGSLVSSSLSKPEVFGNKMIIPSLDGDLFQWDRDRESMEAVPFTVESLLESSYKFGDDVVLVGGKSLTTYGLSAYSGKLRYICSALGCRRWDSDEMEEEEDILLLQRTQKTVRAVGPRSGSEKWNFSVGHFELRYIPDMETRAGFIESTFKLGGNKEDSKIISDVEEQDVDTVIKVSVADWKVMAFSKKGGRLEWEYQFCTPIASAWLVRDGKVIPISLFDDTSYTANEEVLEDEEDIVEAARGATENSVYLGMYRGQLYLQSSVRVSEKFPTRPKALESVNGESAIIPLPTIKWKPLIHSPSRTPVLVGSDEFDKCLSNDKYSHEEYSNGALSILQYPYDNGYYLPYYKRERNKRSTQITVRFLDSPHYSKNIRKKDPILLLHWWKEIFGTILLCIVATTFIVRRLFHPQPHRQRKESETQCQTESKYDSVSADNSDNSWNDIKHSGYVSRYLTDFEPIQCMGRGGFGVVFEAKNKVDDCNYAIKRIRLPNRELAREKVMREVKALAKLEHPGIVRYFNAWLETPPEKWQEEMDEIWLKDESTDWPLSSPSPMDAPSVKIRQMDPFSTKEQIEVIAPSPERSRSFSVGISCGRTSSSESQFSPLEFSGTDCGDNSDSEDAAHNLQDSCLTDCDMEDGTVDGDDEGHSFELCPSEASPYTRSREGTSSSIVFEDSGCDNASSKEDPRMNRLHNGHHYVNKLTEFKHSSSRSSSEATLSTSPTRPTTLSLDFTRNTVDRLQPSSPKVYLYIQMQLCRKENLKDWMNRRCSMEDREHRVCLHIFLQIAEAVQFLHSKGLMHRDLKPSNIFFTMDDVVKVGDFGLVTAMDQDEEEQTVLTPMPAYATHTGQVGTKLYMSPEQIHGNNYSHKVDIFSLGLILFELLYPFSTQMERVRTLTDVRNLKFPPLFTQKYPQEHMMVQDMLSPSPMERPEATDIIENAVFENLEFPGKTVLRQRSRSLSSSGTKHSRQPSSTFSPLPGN
In short: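 INS-1 cells were exposed to tunicamycin 0.1 μg/mL with compound or DMSO for 8 h. Lysates were immunoblotted for ATF4 and CHOP (1:1000). Bands were quantified by densitometry and normalized to α-tubulin; 3 independent experiments.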

INS1 [2] = test: Effect on ATF4 mRNA level in rat INS-1 cells up to 10 uM after 8 hrs by qRT-PCR analysis; assay type: ADME, cell-based; settings: ins1, 8 h
In short: (§1)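 INS-1 cells, 4×10^5 per well, were exposed to tunicamycin 0.1 μg/mL with compound or DMSO for 8 h. qRT-PCR for ATF4, CHOP, Bip, GRP94, or spliced XBP1 using splicing-specific primers. Values were normalized to cyclophilin A by ΔΔCt and given as fold over untreated control. Triplicate wells, 3 independent experiments.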

Mus musculus [3] = test: (§2) Toxicity in STZ-induced diabetic C57BL/6 mouse model assessed as effect on alpha-cells at 5 mg/kg, ip administrated qd with streptozotocin for 5 days followed by compound administration alone for 2 more weeks by DAPI-staining based confocal microscopic analysis; assay type: organism-based; settings: in vivo, 120 h
In short: (§3)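 At the end of treatment in the STZ mouse model, pancreases were formalin-fixed, paraffin-embedded and serially sectioned at 100 μm intervals. Six sections were stained for insulin and glucagon with DAPI counterstain and imaged by confocal microscopy. Insulin-positive cells demarcated islets; total islet area per section and cells per islet were quantified.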

INS1 [4] = test: Cytoprotective activity against tunicamycin ER stress-induced apoptosis in rat INS-1 cells assessed as TUNEL positive cells at 0.1 to 1 uM after 24 hrs by TUNEL/DAPI-based microscopic analysis (reference value: 7%); assay type: functional
[5] = target: T2, Cyclic AMP-dependent transcription factor ATF-6 alpha (Rattus norvegicus) (UniProt G3V909); test: Inhibition of tunicamycin ER stress-induced ATF6 activation in rat INS-1 cells assessed as suppression of increase in Bip mRNA levels up to 10 uM after 8 hrs by qRT-PCR analysis; assay type: cell-based; in short: as §1
T2 sequence (whole entry): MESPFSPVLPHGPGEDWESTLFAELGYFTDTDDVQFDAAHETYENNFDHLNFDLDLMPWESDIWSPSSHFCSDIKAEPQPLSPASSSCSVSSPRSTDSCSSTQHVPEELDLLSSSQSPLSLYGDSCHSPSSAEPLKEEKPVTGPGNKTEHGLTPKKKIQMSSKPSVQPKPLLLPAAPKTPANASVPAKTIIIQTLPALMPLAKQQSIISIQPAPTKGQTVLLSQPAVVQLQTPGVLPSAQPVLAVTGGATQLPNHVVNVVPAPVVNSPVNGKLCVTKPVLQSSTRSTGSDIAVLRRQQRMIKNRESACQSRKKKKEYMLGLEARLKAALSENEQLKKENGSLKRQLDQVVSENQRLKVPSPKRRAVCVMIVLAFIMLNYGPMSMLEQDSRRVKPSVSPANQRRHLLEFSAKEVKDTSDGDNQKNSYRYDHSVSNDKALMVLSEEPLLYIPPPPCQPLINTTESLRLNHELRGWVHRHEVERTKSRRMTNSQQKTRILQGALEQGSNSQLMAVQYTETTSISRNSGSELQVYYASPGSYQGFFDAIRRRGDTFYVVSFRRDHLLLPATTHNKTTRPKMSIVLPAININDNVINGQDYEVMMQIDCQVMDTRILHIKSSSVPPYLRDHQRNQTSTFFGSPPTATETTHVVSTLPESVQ

Mus musculus [6] = test: as §2, with “Antidiabetic activity” for “Toxicity”, “total pancreatic islet beta-cell area” for “effect on alpha-cells”, “analysis (reference value: 30.2 +/- 7.9%)” for “analysis”; assay type: functional; in short: as §3
INS1 [7] = test: Cytoprotective activity against tunicamycin ER stress-induced apoptosis in rat INS-1 cells assessed as inhibition of tunicamycin-induced cleaved PARP expression up to 1 uM after 24 hrs by Western blot analysis; assay type: functional, cell-based
In short: (§4)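 INS-1 cells, 8×10^5 per 60-mm dish, were exposed to tunicamycin 0.1 μg/mL plus compound or DMSO for 24 h. 20 μg lysate protein was run on 7% SDS-PAGE and immunoblotted for cleaved caspase-3 and PARP (1:1000), with α-tubulin as loading control; 3 independent experiments.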

INS1 [8] = test: Cytoprotective activity against tunicamycin ER stress-induced apoptosis in rat INS-1 cells assessed as inhibition of tunicamycin-induced cleaved caspase3 expression up to 1 uM after 24 hrs by Western blot analysis; assay type: functional, cell-based; in short: as §4

- inhibition [1]: Active
- inhibition [5]: Active
SMILES: O=C(NCc1ccc(C(F)(F)F)cc1)c1cccc(CN2CCCCC2)c1
- Activity (Beta-TC6): Non-Toxic
- Activity (INS1 [2]): Non-Toxic
- Activity (Mus musculus [3]): Non-Toxic
- Activity (INS1 [4]): 0.5%
- Activity (Mus musculus [6]): 67.4%
- inhibition (INS1 [7]): Active
- inhibition (INS1 [8]): Active
